From ChEMBL document CHEMBL1150956, “Antitubercular natural products: berberine from the roots of commercial Hydrastis canadensis powder. Isolation of inactive 8-oxotetrahydrothalifendine, canadine, beta-hydrastine, and two new quinic acid esters, hycandinic acid esters-1 and -2” (1998)
The source made the active and inactive calls. No cut-off for these calls is given here.

Key:
Staphylococcus aureus [1] = assay: Antimicrobial activity against Staphylococcus aureus ATCC 13709 at 1000 ug/ml; type: functional, organism-based
[2] = test system: Mycolicibacterium smegmatis; assay: Antimicrobial activity against Mycobacterium smegmatis ATCC 607 at 1000 ug/ml; type: functional, organism-based
Candida albicans [3] = assay: Antimicrobial activity against Candida albicans ATCC 10231 at 1000 ug/ml; type: functional, organism-based
Staphylococcus aureus [4] = assay: Antimicrobial activity against Staphylococcus aureus ATCC 13709; type: functional
Klebsiella pneumoniae [5] = assay: Antimicrobial activity against Klebsiella pneumoniae ATCC 10031; type: functional
[6] = test system: Mycolicibacterium smegmatis; assay: Antimicrobial activity against Mycobacterium smegmatis ATCC 607; type: functional
Candida albicans [7] = assay: Antimicrobial activity against Candida albicans ATCC 10231; type: functional
[8] = test system: Mycobacterium intracellulare; assay: Antimicrobial activity against recombinant Mycobacterium intracellular expressing pMV361 lux after 3 days by luciferase assay; type: functional; conditions: 72 h
In short: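 Recombinant M. intracellulare pMV361 lux at about 5e5 cfu/mL final, in Middlebrook 7H9 broth with compound at 0.1–50 µg/mL; no-drug 1% DMSO growth controls. Incubated at 36 °C in ambient air. 100 µL culture plus 100 µL of 1 mM luciferin, read as RLU at day 0 (within 30 min) and after 3 days.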

Klebsiella pneumoniae [9] = assay: Antimicrobial activity against Klebsiella pneumoniae ATCC 10031 at 1000 ug/ml; type: functional, organism-based
Escherichia coli [10] = assay: Antimicrobial activity against Escherichia coli ATCC 9637; type: functional
[11] = test system: Salmonella enterica subsp. enterica serovar Gallinarum; assay: Antimicrobial activity against Salmonella gallinarum ATCC 9184; type: functional
Pseudomonas aeruginosa [12] = assay: Antimicrobial activity against Pseudomonas aeruginosa ATCC 27853; type: functional
Escherichia coli [13] = assay: Antimicrobial activity against Escherichia coli ATCC 9637 at 1000 ug/ml; type: functional, organism-based
[14] = test system: Salmonella enterica subsp. enterica serovar Gallinarum; assay: Antimicrobial activity against Salmonella gallinarum ATCC 9184 at 1000 ug/ml; type: functional, organism-based
Pseudomonas aeruginosa [15] = assay: Antimicrobial activity against Pseudomonas aeruginosa ATCC 27853 at 1000 ug/ml; type: functional, organism-based

Row | SMILES | Activity (Staphylococcus aureus [1]) | Activity [2] | Activity (Candida albicans [3]) | MIC [8] [µg/mL] | Activity (Klebsiella pneumoniae [9]) | other results
1 | CCCCOC(=O)[C@@]1(O)CC(OC(=O)/C=C/c2ccc(O)c(OC)c2)[C@H](O)[C@H](O)C1 (some centres not stated) | inactive | inactive | inactive | – | – | –
2 | CCCCOC(=O)[C@@]1(O)CC(OC(C)=O)[C@H](OC(=O)/C=C/c2ccc(OC(C)=O)c(OC)c2)[C@H](OC(C)=O)C1 (some centres not stated) | inactive | inactive | inactive | – | – | –
3 | CCCCOC(=O)[C@@]1(O)CC(O)[C@H](OC(=O)/C=C/c2ccc(O)c(OC)c2)[C@H](O)C1 (some centres not stated) | inactive | inactive | inactive | – | – | –
4 | CCCCOC(=O)[C@@]1(O)CC(OC(=O)/C=C/c2ccc(OC(C)=O)c(OC)c2)[C@H](OC(C)=O)[C@H](OC(C)=O)C1 (some centres not stated) | inactive | inactive | inactive | – | – | –
5 | CCCCOC(=O)[C@@]1(OC(C)=O)CC(OC(=O)/C=C/c2ccc(OC(C)=O)c(OC)c2)[C@H](OC(C)=O)[C@H](OC(C)=O)C1 (some centres not stated) | inactive | inactive | inactive | – | – | –
6 | COc1ccc2cc3[n+](cc2c1OC)CCc1cc2c(cc1-3)OCO2.[Cl-] [BERBERINE CHLORIDE] | – | – | – | 200 | – | MIC (Staphylococcus aureus [4]): 50 µg/mL; MIC (Klebsiella pneumoniae [5]): 100 µg/mL; MIC [6]: 25 µg/mL; MIC (Candida albicans [7]): 100 µg/mL
7 | COc1ccc2c(c1OC)CN1CCc3cc4c(cc3[C@@H]1C2)OCO4 [CANADINE] | inactive | inactive | inactive | > 50 | inactive | –
8 | CN[C@@H]1[C@H](O[C@H]2[C@H](O[C@H]3[C@H](O)[C@@H](O)[C@H](N=C(N)N)[C@@H](O)[C@@H]3N=C(N)N)O[C@@H](C)[C@]2(O)C=O)O[C@@H](CO)[C@H](O)[C@H]1O.CN[C@@H]1[C@H](O[C@H]2[C@H](O[C@H]3[C@H](O)[C@@H](O)[C@H](N=C(N)N)[C@@H](O)[C@@H]3N=C(N)N)O[C@@H](C)[C@]2(O)C=O)O[C@@H](CO)[C@H](O)[C@H]1O.O=S(=O)(O)O.O=S(=O)(O)O.O=S(=O)(O)O [STREPTOMYCIN SULFATE] | – | – | – | – | – | MIC (Staphylococcus aureus [4]): 6.25 µg/mL; MIC (Escherichia coli [10]): 6.25 µg/mL; MIC [11]: 50 µg/mL; MIC (Klebsiella pneumoniae [5]): 1.56 µg/mL; MIC [6]: 1.56 µg/mL; MIC (Candida albicans [7]): > 100 µg/mL; MIC (Pseudomonas aeruginosa [12]): 25 µg/mL
9 | CCCCOC(=O)[C@@]1(OC(C)=O)CC(OC(C)=O)[C@H](OC(=O)/C=C/c2ccc(OC(C)=O)c(OC)c2)[C@H](OC(C)=O)C1 (some centres not stated) | inactive | inactive | inactive | – | – | –
10 | COc1ccc2c(c1OC)C(=O)O[C@@H]2C1c2cc3c(cc2CCN1C)OCO3 (some centres not stated) | inactive | inactive | inactive | – | inactive | Activity (Escherichia coli [13]): inactive; Activity [14]: inactive; Activity (Pseudomonas aeruginosa [15]): inactive
11 | COc1c(OC(C)=O)ccc2c1C(=O)N1CCc3cc4c(cc3C1C2)OCO4 (configuration not stated) | inactive | inactive | inactive | > 50 | inactive | –
12 | COc1c(O)ccc2c1C(=O)N1CCc3cc4c(cc3C1C2)OCO4 (configuration not stated) | inactive | inactive | inactive | > 50 | inactive | –
13 | COc1ccc2c(c1OC)C(=O)N1CCc3cc4c(cc3C1C2)OCO4 (configuration not stated) | inactive | inactive | inactive | > 50 | inactive | –
